Source: ChEMBL document CHEMBL4325889, “Natural products hybrids: 3,5,4'-Trimethoxystilbene-5,6,7-trimethoxyflavone chimeric analogs as potential cytotoxic agents against diverse human cancer cells” (Eur J Med Chem, 2019)

Key:
PC-3 = experiment: Growth inhibition of human PC3 cells at 10 uM after 48 hrs by SRB assay relative to control; format: functional; conditions: PC-3, 48 h, read-out: GI
In short: (§1)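 Screened at the National Cancer Institute by the standard NCI protocol using the sulforhodamine B assay, which measures cellular protein. Single dose of 10 µM. Result is percent growth inhibition; values above 100% mean cell number fell below the initial population. Values are the average of duplicates.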

L132 = experiment: Cytotoxicity against human L-132 cells after 48 hrs by MTT assay; format: cell-based; conditions: L132, 48 h
In short: (§2)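 Normal human lung epithelial L132 and ovarian epithelial IOSE-80PC cells were tested by MTT viability assay, and IC50 was determined.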

IGROV-1 = experiment: Growth inhibition of human IGROV1 cells at 10 uM after 48 hrs by SRB assay relative to control; format: functional; conditions: IGROV-1, 48 h, read-out: GI; in short: as §1
LOX IMVI = experiment: Growth inhibition of human LOXIMVI cells at 10 uM after 48 hrs by SRB assay relative to control; format: functional; conditions: read-out: GI; in short: as §1
HOP-92 = experiment: Growth inhibition of human HOP92 cells at 10 uM after 48 hrs by SRB assay relative to control; format: functional; conditions: HOP-92, 48 h, read-out: GI; in short: as §1
U-251 = experiment: Growth inhibition of human U251 cells at 10 uM after 48 hrs by SRB assay relative to control; format: functional; conditions: U-251, 48 h, read-out: GI
In short: (§3)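 NCI screen against its human cancer cell line panel by the standard NCI protocol, SRB protein stain. Single dose of 10 μM. Percent growth inhibition versus control; values above 100% mean the cell population fell below the starting number. Each value is the mean of duplicates.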

SF-268 = experiment: Growth inhibition of human SF268 cells at 10 uM after 48 hrs by SRB assay relative to control; format: functional; conditions: SF-268, 48 h, read-out: GI; in short: as §1
NCI/ADR-RES = experiment: Growth inhibition of human NCI/ADR-RES cells at 10 uM after 48 hrs by SRB assay relative to control; format: functional; conditions: read-out: GI; in short: as §1
HCT-116 = experiment: Growth inhibition of human HCT116 cells at 10 uM after 48 hrs by SRB assay relative to control; format: functional; conditions: HCT-116, 48 h, read-out: GI; in short: as §1
UO-31 = experiment: Growth inhibition of human UO31 cells at 10 uM after 48 hrs by SRB assay relative to control; format: functional; conditions: UO-31, 48 h, read-out: GI; in short: as §3
BT-549 = experiment: Growth inhibition of human BT549 cells at 10 uM after 48 hrs by SRB assay relative to control; format: functional; conditions: BT-549, 48 h, read-out: GI; in short: as §1
SF-539 = experiment: Growth inhibition of human SF539 cells at 10 uM after 48 hrs by SRB assay relative to control; format: functional; conditions: SF-539, 48 h, read-out: GI; in short: as §1
HT-29 = experiment: Growth inhibition of human HT-29 cells at 10 uM after 48 hrs by SRB assay relative to control; format: functional; conditions: HT-29, 48 h, read-out: GI; in short: as §1
[1] = Cytotoxicity against human IOSE-80PC cells after 48 hrs by MTT assay; format: cell-based; in short: as §2
SF-295 = experiment: Growth inhibition of human SF295 cells at 10 uM after 48 hrs by SRB assay relative to control; format: functional; conditions: SF-295, 48 h, read-out: GI; in short: as §1
HL-60(TB) = experiment: Growth inhibition of human HL-60(TB) cells at 10 uM after 48 hrs by SRB assay relative to control; format: functional; conditions: HL-60, 48 h, read-out: GI
In short: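 Run at NCI under its standard single-dose protocol against a leukemia cell panel. Cells were exposed to 10 µM; growth was read by sulforhodamine B staining of cellular protein and expressed as % growth inhibition versus untreated control. Values above 100% mean the cell population fell below the starting count (cytocidal). Each value is the average of duplicates.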

NCI-H322M = experiment: Growth inhibition of human NCI-H322M cells at 10 uM after 48 hrs by SRB assay relative to control; format: functional; conditions: read-out: GI; in short: as §1
OVCAR-5 = experiment: Growth inhibition of human OVCAR5 cells at 10 uM after 48 hrs by SRB assay relative to control; format: functional; conditions: OVCAR-5, 48 h, read-out: GI; in short: as §1
SK-MEL-2 = experiment: Growth inhibition of human SK-MEL-2 cells at 10 uM after 48 hrs by SRB assay relative to control; format: functional; conditions: SK-MEL-2, 48 h, read-out: GI; in short: as §1
CAKI-1 = experiment: Growth inhibition of human Caki1 cells at 10 uM after 48 hrs by SRB assay relative to control; format: functional; conditions: CAKI-1, 48 h, read-out: GI; in short: as §1
COLO 205 = experiment: Growth inhibition of human COLO205 cells at 10 uM after 48 hrs by SRB assay relative to control; format: functional; conditions: COLO 205, 48 h, read-out: GI; in short: as §1

SMILES | inhibition of growth at 10 µM (PC-3) [%] | IC50 (L132) [µM] | inhibition of growth at 10 µM (IGROV-1) [%] | inhibition of growth at 10 µM (LOX IMVI) [%] | inhibition of growth at 10 µM (HOP-92) [%] | inhibition of growth at 10 µM (U-251) [%] | inhibition of growth at 10 µM (SF-268) [%] | inhibition of growth at 10 µM (NCI/ADR-RES) [%] | inhibition of growth at 10 µM (HCT-116) [%] | inhibition of growth at 10 µM (UO-31) [%] | inhibition of growth at 10 µM (BT-549) [%] | inhibition of growth at 10 µM (SF-539) [%] | inhibition of growth at 10 µM (HT-29) [%] | inhibition of growth at 10 µM (SF-295) [%] | inhibition of growth at 10 µM (HL-60(TB)) [%] | inhibition of growth at 10 µM (NCI-H322M) [%] | inhibition of growth at 10 µM (OVCAR-5) [%] | inhibition of growth at 10 µM (SK-MEL-2) [%] | inhibition of growth at 10 µM (CAKI-1) [%] | inhibition of growth at 10 µM (COLO 205) [%] | also measured
COc1ccccc1C(=O)Nc1cccc(-c2cc(=O)c3c(OC)c(OC)c(OC)cc3o2)c1 | 70 | > 100 | 57.1 | 64.6 | 100 | 61 | 45.5 | 41.8 | 63.3 | 84.8 | 54.1 | 36.2 | 75.4 | 40.8 | 42.3 | 56.4 | 18.8 | 68.8 | 34.9 | – | IC50 [1]: > 100 µM
COc1cc(NC(=O)c2cccc(-c3cc(=O)c4c(O)c(OC)c(OC)cc4o3)c2)cc(OC)c1OC | 50.2 | > 100 | 29.6 | 67 | 43.9 | 55.2 | 38.1 | 50.6 | 55.2 | 65.7 | 93 | 48.3 | 37.2 | 38.5 | 22 | 25.6 | 22.6 | 30.4 | 37.5 | 32.3 | IC50 [1]: > 100 µM
COc1ccc(C(=O)Nc2cccc(-c3cc(=O)c4c(OC)c(OC)c(OC)cc4o3)c2)cc1 | 68.1 | – | 46.1 | 58.1 | 93.3 | 27.7 | 41.6 | 39.8 | 52.2 | 73.5 | 48.6 | 33.7 | 53.3 | 40.4 | 55.2 | 44.9 | 4.43 | 38.7 | 42.6 | 26.9 | –
COc1ccccc1C(=O)Nc1cccc(-c2cc(=O)c3c(O)c(OC)c(OC)cc3o2)c1 | 10.3 | – | 3.04 | 4.4 | 5.45 | 33.1 | 8.58 | 5.26 | 11.7 | 15.2 | 25.1 | 9.52 | 2.63 | 6.16 | 0.6 | 8.64 | 5.27 | 0.56 | 9.48 | -7.03 | –
COc1cccc(C(=O)Nc2cccc(-c3cc(=O)c4c(O)c(OC)c(OC)cc4o3)c2)c1 | 59.6 | – | 25.7 | 57.6 | 31.2 | 28.4 | 29.8 | 43.7 | 44.5 | 52.9 | 34.2 | 22.9 | 27.9 | 33.1 | 19.5 | 30.9 | 9.51 | 21.6 | 23.8 | 5.46 | –
COc1cc2oc(-c3cccc(C(=O)Nc4ccccc4)c3)cc(=O)c2c(O)c1OC | 29 | – | 14.6 | 11.9 | 94.7 | 63.1 | 63 | 20.9 | 53.7 | 40.3 | 39.9 | 80.6 | 45.9 | 30 | 7.3 | 33.6 | 5.59 | 35 | 51.1 | 7.73 | –
COc1cc2oc(-c3cccc(NC(=O)c4ccc5c(c4)OCO5)c3)cc(=O)c2c(OC)c1OC | 112 | 55 | 53 | 60.5 | 106 | 67.5 | 51.9 | 42.4 | 64.5 | 75.8 | 58.6 | 43 | 70.6 | 46.1 | 65.4 | 56.5 | 6.14 | 37.6 | 22.9 | 31.9 | IC50 [1]: > 100 µM
